Reference: ChEMBL document CHEMBL3872212, “Synthesis, antimicrobial activity and advances in structure-activity relationships (SARs) of novel tri-substituted thiazole derivatives” (2016)
Converted amounts (≈) assume the structure as drawn.

Experiments:
Assay type in all cases: functional
[1] = tested on: Aspergillus flavus; test: Antifungal activity against Aspergillus flavus MTCC 1884 at 200 ug/mL incubated at 4 degC for 24 hrs followed by subsequent incubation at 37.5 degC for 3 days by poisoned food method; settings: read-out: DIZ
[2] = tested on: Aspergillus niger; test: Antifungal activity against Aspergillus niger MTCC 1881 at 200 ug/mL incubated at 4 degC for 24 hrs followed by subsequent incubation at 37.5 degC for 3 days by poisoned food method; settings: read-out: DIZ
[3] = tested on: Staphylococcus aureus; test: Antibacterial activity against Staphylococcus aureus ATCC 19433 measured after 24 hrs by broth dilution method
How it was run: (§1)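 MIC is the lowest concentration that arrests growth of the organism.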

[4] = tested on: Escherichia coli; test: Bactericidal activity against Escherichia coli ATCC 8739 measured after 24 hrs by broth dilution method
How it was run: (§2)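 MBC/MFC is found by further steps carried out once the MIC has been determined.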

[5] = tested on: Proteus vulgaris; test: Antibacterial activity against Proteus vulgaris […] at 200 ug/mL measured after 24 hrs by filter paper disc method; settings: read-out: DIZ
[6] = tested on: Aspergillus niger; test: Antifungal activity against Aspergillus niger MTCC 1881 measured after 2 days by broth dilution method; how it was run: as §1
[7] = tested on: Proteus vulgaris; test: Antibacterial activity against Proteus vulgaris […] measured after 24 hrs by broth dilution method; how it was run: as §1
[8] = tested on: Aspergillus flavus; test: Fungicidal activity against Aspergillus flavus MTCC 1884 measured after 2 days by broth dilution method; how it was run: as §2
[9] = tested on: Staphylococcus aureus; test: Antibacterial activity against Staphylococcus aureus ATCC 19433 at 200 ug/mL measured after 24 hrs by filter paper disc method; settings: ATCC 19433, 24 h, read-out: DIZ
[10] = tested on: Bacillus spizizenii; test: Antibacterial activity against Bacillus subtilis ATCC 6633 at 200 ug/mL measured after 24 hrs by filter paper disc method; settings: ATCC 6633, 24 h, read-out: DIZ
[11] = tested on: Aspergillus niger; test: Fungicidal activity against Aspergillus niger MTCC 1881 measured after 2 days by broth dilution method; how it was run: as §2
[12] = tested on: Aspergillus flavus; test: Antifungal activity against Aspergillus flavus MTCC 1884 measured after 2 days by broth dilution method; how it was run: as §1
[13] = tested on: Proteus vulgaris; test: Bactericidal activity against Proteus vulgaris […] measured after 24 hrs by broth dilution method; how it was run: as §2
[14] = tested on: Escherichia coli; test: Antibacterial activity against Escherichia coli ATCC 8739 at 200 ug/mL measured after 24 hrs by filter paper disc method; settings: ATCC 8739, 24 h, read-out: DIZ
[15] = tested on: Escherichia coli; test: Antibacterial activity against Escherichia coli ATCC 8739 measured after 24 hrs by broth dilution method; how it was run: as §1
[16] = tested on: Staphylococcus aureus; test: Bactericidal activity against Staphylococcus aureus ATCC 19433 measured after 24 hrs by broth dilution method; how it was run: as §2
[17] = tested on: Bacillus spizizenii; test: Bactericidal activity against Bacillus subtilis ATCC 6633 measured after 24 hrs by broth dilution method; how it was run: as §2
[18] = tested on: Escherichia coli; test: Ratio of MBC to MIC for Escherichia coli ATCC 8739
[19] = tested on: Aspergillus flavus; test: Ratio of MFC to MIC for Aspergillus flavus MTCC 1884
[20] = tested on: Bacillus spizizenii; test: Antibacterial activity against Bacillus subtilis ATCC 6633 measured after 24 hrs by broth dilution method; how it was run: as §1
[21] = tested on: Staphylococcus aureus; test: Ratio of MBC to MIC for Staphylococcus aureus ATCC 19433
[22] = tested on: Proteus vulgaris; test: Ratio of MBC to MIC for Proteus vulgaris […]
[23] = tested on: Aspergillus niger; test: Ratio of MFC to MIC for Aspergillus niger MTCC 1881
[24] = tested on: Bacillus spizizenii; test: Ratio of MBC to MIC for Bacillus subtilis ATCC 6633

Compound | zone of inhibition at 200 µg/mL [1] [mm] | zone of inhibition at 200 µg/mL [2] [mm] | MIC [3] [µg] | MBC [4] [µg] | zone of inhibition at 200 µg/mL [5] [mm] | MIC [6] [µg] | MIC [7] [µg] | MFC [8] [µg] | zone of inhibition at 200 µg/mL [9] [mm] | zone of inhibition at 200 µg/mL [10] [mm] | MFC [11] [µg] | MIC [12] [µg/mL] | MBC [13] [µg] | zone of inhibition at 200 µg/mL [14] [mm] | MIC [15] [µg] | MBC [16] [µg] | MBC [17] [µg] | Ratio [18] | Ratio [19] | MIC [20] [µg/mL] | other results
Cc1ccc(-c2ccc(-c3nc(C)sc3C)cc2)cc1 | 21.3 | 19.7 | 100 | 100 | 19.5 | 25 | 50 | 100 | 23.1 | 21.1 | >200 | 25 (≈ 89.5 µM) | 100 | 24.2 | 12.5 | >200 | 100 | – | – | – | –
COc1ccc(-c2ccc(-c3nc(C)sc3C)cc2)cc1 | 24.9 | 23.4 | 50 | 25 | 21.6 | 12.5 | 25 | 50 | 25.5 | 22.1 | 100 | 25 (≈ 84.6 µM) | 100 | 27.1 | 12.5 | >200 | 100 | 2 | 2 | 6.25 (≈ 21.2 µM) | –
COc1cccc(-c2ccc(-c3nc(C)sc3C)cc2)c1 | 9.11 | 6.32 | – | – | 18.8 | – | – | – | 17.5 | 15.2 | – | – | – | 19.2 | – | – | – | – | – | – | –
COc1ccc(-c2ccc(-c3nc(C)sc3C)cc2)cc1OC | 24.2 | 22.5 | 25 | 200 | 20.9 | 25 | 25 | 200 | 24.1 | 22 | 100 | – | 100 | 25.6 | 50 | 50 | 100 | – | – | 12.5 (≈ 38.4 µM) | Ratio [21]: 2; Ratio [22]: 2
Cc1nc(-c2ccc(-c3ccc(C(F)(F)F)cc3)cc2)c(C)s1 | – | – | – | – | 6.91 | – | – | – | 7.86 | 5.37 | – | – | – | 8.7 | – | – | – | – | – | – | –
Cc1nc(-c2ccc(-c3ccc(I)cc3)cc2)c(C)s1 | 9.57 | 8 | – | – | 15.1 | – | – | – | 14.8 | 12.1 | – | – | – | 16.2 | – | – | – | – | – | – | –
Cc1nc(-c2ccc(-c3cccc(C=O)c3)cc2)c(C)s1 | 6.29 | 3.92 | – | – | 7.39 | – | – | – | 8.02 | 6.65 | – | – | – | 9.56 | – | – | – | – | – | – | –
Cc1nc(-c2ccc(-c3ccc(CO)cc3)cc2)c(C)s1 | 17.1 | 14.5 | 12.5 | 100 | 17.6 | 25 | 100 | 100 | 21.6 | 20 | 200 | 25 (≈ 84.6 µM) | >200 | 23.8 | 25 | >200 | 100 | >2 | >2 | – | Ratio [21]: >2; Ratio [22]: >2; Ratio [23]: >2; Ratio [24]: >2
Cc1nc(-c2ccc(-c3ccc(F)c(C)c3)cc2)c(C)s1 | 5.63 | – | – | – | 15.2 | – | – | – | 16.4 | 14.6 | – | – | – | 18.1 | – | – | – | – | – | – | –
Cc1cc(C)c(-c2ccc(-c3nc(C)sc3C)cc2)c(C)c1 | 27.8 | 25.2 | 25 | 12.5 | 22.1 | 6.25 | 12.5 | 25 | 26.1 | 24.6 | 100 | 12.5 (≈ 40.7 µM) | 50 | 28 | 6.25 | 100 | 50 | 2 | 2 | 6.25 (≈ 20.3 µM) | –
Cc1nc(-c2ccc(-c3ccc(O)cc3)cc2)c(C)s1 | 15.3 | 13.6 | 25 | >200 | 20 | 50 | 50 | 100 | 19.2 | 17.7 | 200 | 25 (≈ 88.8 µM) | 200 | 21.1 | 25 | 100 | 200 | >2 | >2 | – | Ratio [21]: >2; Ratio [22]: >2; Ratio [23]: >2; Ratio [24]: >2
O=C(O)c1cn(C2CC2)c2cc(N3CCNCC3)c(F)cc2c1=O [CIPROFLOXACIN] | – | – | 6.25 | – | 23.2 | – | – | – | 27 | 25.5 | – | – | – | 29.8 | 6.25 | – | – | – | – | 6.25 (≈ 18.9 µM) | –
CC(=O)N1CCN(c2ccc(OCC3COC(Cn4ccnc4)(c4ccc(Cl)cc4Cl)O3)cc2)CC1 (stereo not given) [KETOCONAZOLE] | 28.4 | 25.4 | – | – | – | 6.25 | – | – | – | – | – | 12.5 (≈ 23.5 µM) | – | – | – | – | – | – | – | – | –
